ROMK primary: human ROMK K+ channel modulation, primary screen | 130,000 tested, 2% active | B-score at 10 µM | Tet-inducible ROMK, thallium flux fluorescence; actives lie on both sides | AID 1918 | P48048;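 active = signal ratio slope over the read window, or its plate-corrected B-score, at least 3 SD from the plate mean, either direction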;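 also: B-score of the F/F0 ratio slope over 7 to 12 s after thallium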
Rad51 HR inh: blocks human Rad51 in homologous recombination | Q06609 | hRad51 DNA strand exchange, fluorescence dequenching | inhibition, % at 10 µM | 200,000 tested, 0.085% active;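 active = inhibition above 40% at the single screening dose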;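 also: 0% = DMSO control wells and 100% = blanks with heterologous ssDNA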
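System: hRad51 filaments on single-stranded DNA; reagent: Fluorescein- and BHQ1-tagged 47-mer duplex; compound dosing: one concentration, 10 µM final; timing: filaments 15 min 37 °C, then compound 30 min; measured by: fluorescein emission 520 nm, excitation 485 nm; benchmarks: per-plate controls and blanks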
KCC2 mod: modulators of human KCC2 chloride dependent transport; KCC2 cells, thallium flux FluoZin-2 fluorescence; B-score of Tl+ flux slope (higher = more flux/activation; lower = inhibition) at 10 µM; 190,000 tested, 2.2% active; AID 1456;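 active = thallium flux slope and its plate-corrected score both differing from the plate sample mean at a set confidence after two filtering rounds, in either direction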;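 also: slope of fluorescence scaled to starting intensity during 10 to 20 s after thallium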
PKD1 kinase inh: PKD1 (human) kinase inhibition; PKD1 kinase fluorescence polarization assay; inhibition, % (no concentration beside the values); 200,000 tested, 0.056% active; in the data active = inhibition above about 50%
KCC2 sec1: KCC2 (human) modulation, secondary assay | normalised thallium flux (F/F0 slope) at 10 µM | HEK293-KCC2, thallium flux, FluoZin2 fluorescence; hits give high values | shares compounds with KCC2 mod | 3,700 tested, 15% active;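 active = thallium flux slope above the same plate's solvent-only control mean plus 3 SD; inconclusive = the two replicate wells disagree; inactive = no significant difference from solvent-only control wells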
KCC2 bumet counter: thallium flux despite bumetanide block in KCC2 cells, secondary assay 3. shares compounds with KCC2 mod. HEK293-KCC2 + bumetanide/ouabain, thallium flux FluoZin2; hits give high values. normalized thallium flux at 10 µM. 3,700 tested, 49% active;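 active = thallium entry rate above the same plate's blocked-transporter control wells by more than 3 SD; inconclusive = the two repeat wells disagree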;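 also: raw slope of fluorescence over initial fluorescence between 10 and 20 s after thallium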
KCC2 secondary2: confirmation of human KCC2 transport modulators; shares compounds with KCC2 mod; HEK293-KCC2, thallium flux FluoZin2 fluorescence; actives lie on both sides; F/F0 rise rate, 10–20 s post-thallium; normalized thallium flux at 10 µM; 3,700 tested, 23% active;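 active = thallium flux slope more than 3 SD above or below the plate's solvent-only control mean, mostly below; inconclusive = the two repeat wells disagreed; inactive = no significant shift from solvent-only controls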;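 also: raw slope with 0.1% DMSO as baseline and bumetanide as block control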
HEK293 Tl flux: counter-screen for KCC2 modulators: effect in parental HEK293 cells; shares compounds with KCC2 mod; thallium flux rate (normalised fluorescence) at 10 µM; thallium flux FluoZin2, ouabain; baseline-ratio fluorescence slope, 10–20 s after thallium; 3,700 tested, 46% active; AID 1716;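 active = thallium flux rate significantly above the same plate's solvent-only control wells, beyond their mean plus 3 SD; inconclusive = the two replicate wells gave conflicting results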
KCC2 retest ouab: confirmation of human KCC2 modulators with ouabain | shares compounds with KCC2 mod | HEK293-KCC2, thallium flux FluoZin2 fluorescence; bidirectional: low = inhibitor, high = activator | raw Tl+ flux slope (below DMSO = inhibition, above = activation) at 10 µM | 3,700 tested, 48% active;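 active = thallium flux slope beyond 3 SD from same-plate DMSO control mean in most replicates, usually higher, sometimes lower; inconclusive = repeat tests gave conflicting results; inactive = no significant difference from controls in most replicates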;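 also: slope of initial-normalized fluorescence between seconds 10 and 20 after thallium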
HEK counter2: counter-screen for KCC2 modulators: effect in parental HEK293 cells | thallium flux FluoZin-2 fluorescence slope | thallium flux slope at 10 µM | shares compounds with KCC2 mod | 3,700 tested, 33% active | AID 1718;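 active = thallium flux slope above the same plate's solvent-control mean plus 3 SD in both duplicate wells; inconclusive = duplicate wells that disagreed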;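 also: run without ouabain in cells lacking the KCC2 cotransporter; slope of fluorescence scaled to its starting value between 10 and 20 s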
* hit, by the source's call; i = inactive; ? = inconclusive; · = no result given. A selection: hits, their analogues and other compounds. The true share with any hit is near 3%.

SMILES	ROMK primary	Rad51 HR inh	KCC2 mod	PKD1 kinase inh	KCC2 sec1	KCC2 bumet counter	KCC2 secondary2	HEK293 Tl flux	KCC2 retest ouab	HEK counter2
Nc1nc(Nc2cccc(Cl)c2)n[nH]1	·	3	-0.51	·	·	·	·	·	·	·
O=C(Nc1ccc2oc(-c3ccncc3)nc2c1)c1ccc2c(c1)OCCO2	·	11	-0.26	·	·	·	·	·	·	·
COC(=O)COc1ccc(-c2ccccc2)cc1C=O	·	3	-1	3	·	·	·	·	·	·
CCCc1oc2c(c(=O)c1CC)C(=O)CC(C)(C)C2	0.28	-46	·	-6	0.016	0.0046	0.028	?	0.015	0.011
O=C(Oc1c(-c2ccccc2)c(=O)n2c3c(cccc13)CC2)c1ccccc1	·	4	-4.4*	·	0.014	0.0035	0.027	0.0054*	0.013*	0.0072*
CC(C)Oc1cccc(-c2cc(C(=O)NC(=S)N(C)c3ccccc3C(=O)O)c3ccccc3n2)c1	·	2	4.4*	3	?	0.02*	0.033	0.011*	?	0.014*
COC(=O)C1=C(C)N(C)C(=O)/C1=C\c1ccco1	-0.62	-6	-0.33	8	·	·	·	·	·	·
CC(C)N1CN(c2ccccc2)C(=S)N(c2ccccc2)C1	·	-9	-0.55	·	·	·	·	·	·	·
CCOC(=O)/C=C/C(=O)Nc1ccccc1C(=O)NC1CCCCC1	-0.0045	·	1.3	15	·	·	·	·	·	·
O=C(COc1ccccc1-c1ccccc1)NN=C1CCCC1	0.062	·	-3.4*	0	0.0071	0.0039	0.032	0.005*	0.018	0.0077*
CCOc1ccc(S(=O)(=O)N(C)c2ccc(OCC(=O)Nc3nc(-c4cc(OC)ccc4OC)cs3)cc2)cc1	·	5	-0.83	-6	·	·	·	·	·	·
COc1ccc(/C=c2\s/c(=C/C(=O)c3ccc(C)cc3)[nH]c2=O)cc1OC	·	-70	0.62	-3	·	·	·	·	·	·
Cc1ccc(Cl)c(OC(=O)Cn2cnc3c2c(=O)n(C)c(=O)n3C)c1	0.015	-2	-1.7	-2	·	·	·	·	·	·
O=C(Cn1cnc2ccccc2c1=O)Nc1ccc(S(=O)(=O)N2CCCC2)cc1	-0.37	-5	-1.3	1	·	·	·	·	·	·
CC(=O)N1CC(=O)N=C1SCC(=O)Nc1nc(-c2ccccc2)c(-c2ccccc2)s1	-2.1	14	-0.36	-3	·	·	·	·	·	·
O=C(COC(=O)c1cccnc1Cl)Nc1nc(-c2ccccc2)cs1	·	-4	-5.3*	1	0.0056*	0.0063	0.029	0.0068	0.041*	0.01
O=C(COC(=O)/C=C/c1cccs1)Nc1ccc2ccccc2c1	0.39	-3	-0.35	-13	·	·	·	·	·	·
CC(C)NC(=O)c1onc(CSc2ccc(Cl)cc2)c1C(=O)NC(C)C	·	-10	2.4*	·	0.0066	0.0045	0.027	0.0072	0.017	0.01
Cc1cccc(-n2c3nc(=O)[nH]c(=O)c-3cc3c(C)nn(-c4ccccc4)c32)c1C	·	6	-0.072	-6	·	·	·	·	·	·
O=C(O)c1ccccc1-c1ccccc1C(=O)Nc1ccc(-c2nc3cc(Cl)ccc3o2)cc1	·	-8	-3.7*	·	0.0075	0.0048	0.019*	0.0077	0.012*	0.01
O=C(COc1ccc2ccccc2c1)Nc1cccc(C(=O)Nc2ccccc2C(=O)O)c1	0.45	·	-4.7*	-5	?	0.0055	0.024*	?	0.014*	?
N#Cc1ccccc1Sc1ccccc1C(=O)OCc1nnc(-c2ccccc2)o1	·	-4	-3.8*	-8	?	0.0059	0.031	0.01*	?	0.011
Cn1c(=O)n(C)c2cc([N+](=O)[O-])c(N3CCN(CCO)CC3)cc21	0.056	·	0.58	9	·	·	·	·	·	·
CC(NS(=O)(=O)c1ccc(Br)cc1)C(=O)NCCc1ccccc1 (stereo not drawn)	·	-7	-1.6	-2	·	·	·	·	·	·
O=C(NC(=S)Nc1ccccn1)c1cccc([N+](=O)[O-])c1	-1.5	18	8*	·	?	0.042*	0.035	0.014*	0.026	0.013*
SMILES	ROMK primary	Rad51 HR inh	KCC2 mod	PKD1 kinase inh	KCC2 sec1	KCC2 bumet counter	KCC2 secondary2	HEK293 Tl flux	KCC2 retest ouab	HEK counter2
CC(C)Cc1[nH]c(=O)c(C#N)c2c1CCCC2	0.3	1	-0.5	7	0.016	0.0045	0.027	?	0.017	0.01
CCOc1cccc(C(=O)NC(=S)Nc2cccc(C)c2)c1	0.22	2	6.4*	-7	0.0067	0.011*	0.034	0.012*	?	0.015*
O=c1c2cccnc2[nH]c(=S)n1CCCN1CCN(c2ccccc2F)CC1	·	·	20*	-5	0.013*	0.076*	0.038	0.039*	0.058*	0.013*
Cc1ccc2nc(NC(=O)c3ccccn3)sc2c1	0.58	·	7.9*	-1	?	0.041*	0.032	0.018*	0.036*	0.011*
Cn1c(SCC(=O)N2CCCC2)nc2ccccc21	0.54	-3	0.018	-1	·	·	·	·	·	·
C(=N\Nc1nc2ccccc2s1)/c1ccccn1	·	-9	6.9*	·	0.0086	?	0.032	?	0.02	0.012
CCC(CC)C(=O)N1N=C(c2ccc(NS(C)(=O)=O)cc2)CC1c1ccc(C)cc1 (stereo not drawn)	-1.2	12	-0.065	·	·	·	·	·	·	·
Cc1nn(-c2ccccc2)nc1C(=O)Nc1nnc(C(F)(F)F)s1	·	11	24*	·	0.016*	0.049*	0.033	0.019*	0.04*	0.013*
CCN(CC)CCN1C(=O)c2oc3ccccc3c(=O)c2C1c1ccccc1 (stereo not drawn)	0.31	5	·	-12	·	·	·	·	·	·
CCC(NC(=O)NCc1ccccc1)(C(F)(F)F)C(F)(F)F	·	-1	0.17	4	·	·	·	·	·	·
CC(C)CCN1CCN(Cc2cccc(C(F)(F)F)c2)CC1CCO (stereo not drawn)	-2	-2	-0.22	-5	·	·	·	·	·	·
O=C(OCC(=O)N1CCCCC1)c1cc(NS(=O)(=O)c2ccc(Cl)c([N+](=O)[O-])c2)ccc1O	0.4	-1	-0.24	1	·	·	·	·	·	·
S=c1[nH]c(-c2ccccc2)cn1/N=C/c1cccs1	·	·	18*	·	0.023*	0.036*	0.033	0.016*	0.029*	0.016*
Cc1nc(Cl)c2c(n1)NC1=C(O2)C(=O)CCC1	·	-10	i	-2	·	·	·	·	·	·
COc1ccc(NC(=O)C(=O)N/N=C/c2cccnc2)c(OC)c1	0.32	19	7.7*	2	0.0058	?	0.03	0.0086	0.021	0.012
NC(=O)CSc1nnc(Cn2c(=O)sc3ccccc32)n1-c1ccccc1	·	7	0.33	0	·	·	·	·	·	·
O=C(NCCSCc1ccccc1)c1cc(S(=O)(=O)N2CCOCC2)ccc1F	·	·	-3.8*	3	0.0063	0.0051	0.026*	0.0076	?	0.011
CCOC(=O)c1oc2nc3c(cc2c1N)CCCC3	·	11	-0.031	·	·	·	·	·	·	·
